Screening data: PubChem BioAssay, Broad Institute
This is a sample that favours compounds with a hit; in the whole collection about 2% have one here.
DENV2 CPE = inhibitors of DENV2 cytopathic effect, primary screen, cell-based, plate reader, single concentration; DENV2-infected cells, cytopathic effect rescue; CPE inhibition, % at 9.99 µM; actives 1.7% (n = 350,000); in the data active = CPE inhibition above about 20%, passing the limit was not always enough; inconclusive = no clear call, values can overlap the other calls; tested in BHK-21 cells;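 also: 0% = median of neutral control wells and 100% = median of positive control wells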
CASP6 VEID inh = human caspase-6 inhibitors, primary screen, biochemical, VEID-R110 fluorescence, single point, set 2. P55212. purified caspase-6, Z-VEID-R110 cleavage fluorescence. inhibition, % at 12.5 µM. actives 0.53% (n = 350,000). AID 686996, 2013;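 active = mean inhibition across replicates at least about 35%, with every replicate also reaching that limit, limit read from the data; inconclusive = only one of the two criteria met; inactive = neither criterion met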;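 also: 0% = median of neutral control wells and 100% = no fluorescence left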
Target sequence (P55212 24-179 limits assumed): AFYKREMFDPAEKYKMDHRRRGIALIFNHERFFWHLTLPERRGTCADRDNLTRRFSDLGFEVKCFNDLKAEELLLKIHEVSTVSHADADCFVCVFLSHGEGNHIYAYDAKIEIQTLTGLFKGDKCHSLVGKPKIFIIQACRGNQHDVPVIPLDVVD
Target sequence (P55212 194-293 limits assumed): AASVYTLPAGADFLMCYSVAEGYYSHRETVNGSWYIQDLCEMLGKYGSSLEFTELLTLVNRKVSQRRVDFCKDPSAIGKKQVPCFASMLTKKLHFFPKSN
Xi reactivation = activators of inactive X chromosome reactivation, primary screen, imaging, XiGFP fibroblasts, GFP high-content imaging, set 2 | activation, % at 7.58 µM | XiGFP mouse fibroblasts, % GFP-positive cells imaging, 3 d; cells co-treated with 5-aza-dC sensitizer; scaled so ellipticine positive control = 100% | actives 0.055% (n = 360,000);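 active = mean normalized replicate activation at least 10% and every replicate at or above 10%; inconclusive = only one of the two criteria met; inactive = mean below 10% and not all replicates reach 10%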;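 also: 0% = median of on-plate neutral control wells and 100% = ellipticine 6 µM median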
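Assay system: SV40-immortalized XiGFP fibroblast cells, line 68-5-11; buffer or medium: DMEM plus 5-aza-dC sensitizer; compound: one concentration, pinned; timing: compounds 3 days, fix/stain 15 min at room temperature; benchmarks: positive control ellipticine, 6 µM final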
CaV13 FRET inh = Primary screen for inhibitors of IQ motif and Ca2+-dependent inactivation inhibitor domain binding in CACNA1D, Förster resonance energy transfer in living cells, …; HEK cells, CFP/YFP FRET ICDI-IQ, plate reader, 10 min; percent FRET-ratio fall versus neutral wells; inhibition, % at 12.3 µM; actives 0.098% (n = 340,000); AID 743397;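 active = mean replicate inhibition of at least 30% and at least 1% of replicates passing that level; inconclusive = only one of the two criteria is met; inactive = neither criterion is met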;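 also: 0% = median of the neutral control wells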
FN deposit inh = inhibitors of fibronectin matrix deposition, primary screen, AH1F cells, Alexa488-fibronectin fluorescence, plate reader; AH1F fibroblasts, overnight; inhibition, % at 12.6 µM; actives 0.086% (n = 350,000); AID 743247, 2014;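 active = mean inhibition across replicates of 30% or more, regardless of how many single replicates reach that level; inconclusive = mean under 30% yet at least half of replicates reach 30%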;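 also: positive control wells lacked labelled fibronectin entirely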
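Material – AH1F fibroblast monolayer, labelled fibronectin deposition · Reagent – labelled fibronectin 24 nM · Timing – 1 h adhesion, overnight exposure · Measured by – fluorescence at 485 nm excitation, 525 nm emission · Read-out – inhibition of fibronectin deposition signal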
Starred values were filed as active, the others as inactive; ? = inconclusive; . = no result shown.

SMILES | DENV2 CPE | CASP6 VEID inh | Xi reactivation | CaV13 FRET inh | FN deposit inh
CCOC(=O)C1(Cc2ccccc2C)CCCN(C(=O)c2ccccn2)C1 (stereo not drawn) | 0.4 | -1.9 | 0.2 | -1.3 | -0.2
O=C(NCC[C@@H]1CC[C@@H](NC(=O)Nc2cc(F)ccc2F)[C@@H](CO)O1)Nc1ccc(Cl)cc1 | 10.3 | -1.5 | 0.2 | . | -10.6
COCC#Cc1ccc2c(c1)O[C@H](CN(C)S(=O)(=O)c1ccc(OC)cc1)[C@@H](C)CN([C@@H](C)CO)S2(=O)=O | . | . | -0.8 | . | .
Cc1ccc(C(=O)c2c3ccc([N+](=O)[O-])cc3[n+]([O-])n2CCCC(N)=O)cc1 | 69.9* | 8.2 | 0.0 | -5.4 | -9.9
O=c1c(Cl)c(Cl)cnn1Cc1nnc(-c2ccccc2Br)o1 | -8.9 | 1.4 | 1.0 | 2.7 | 39.3*
CO[C@H]1CN(C)C(=O)c2ccc(NC(=O)C3CCCCC3)cc2OC[C@@H](C)N(Cc2nccs2)C[C@@H]1C | -5.5 | 0.2 | 0.1 | . | 2.2
O=C(N/N=C/C=C/c1ccco1)c1ccccc1Cl | -0.8 | 49.4* | 0.0 | -1.8 | -2.8
N#Cc1c(SCC(=O)Nc2nc3ccc(Br)cc3s2)sc2c(O)cc(=O)[nH]c12 | -4.0 | 33.3 | 0.1 | -4.5 | 7.0
CCOC(=O)C(=C1Nc2ccccc2N1)n1c(-c2ccco2)nc2ccccc21 | -21.6 | 26.4 | -0.1 | -6.3 | -1.9
C[C@H]1CN([C@@H](C)CO)C(=O)c2cccc(NC(=O)CCCCCC(=O)Nc3ccccc3N)c2O[C@H]1CN(C)S(C)(=O)=O | -3.1 | -0.5 | -1.1 | . | .
C[C@H](CO)N1C[C@H](C)[C@H](CN(C)C(=O)CCCN(C)C)OCCCC[C@H](C)Oc2ccc(NS(=O)(=O)c3cccs3)cc2C1=O | 55.0* | -4.7 | -0.1 | . | .
COc1ccc(/C=C(/NC(=O)c2ccc(OC)cc2)C(=O)NCCc2c[nH]c3ccccc23)cc1 | . | -1.7 | 0.0 | -5.0 | -6.9
Cc1csc(NC(=O)CCn2c(=O)oc3ccc(Cl)cc32)n1 | 7.3 | 8.8 | 0.0 | -3.6 | 8.5
O=C(NCC[C@H]1CC[C@H](NS(=O)(=O)c2cccc(F)c2)[C@H](CO)O1)C1CCC1 | -6.1 | 1.1 | -0.5 | . | .
Nc1c(Cl)cc(C2=NCCn3nc4ccccc4c32)cc1Cl | 21.5* | 2.0 | 0.0 | -4.5 | 1.3
CCOC(=O)C1(Cc2ccccc2C)CCCN(C(=O)c2cc(C3CC3)[nH]n2)C1 (stereo not drawn) | 25.8* | 3.3 | 0.0 | -5.0 | 14.8
Cc1noc(C)c1NC(=O)Nc1ccc2c(c1)CC(=O)N([C@@H](C)CO)C[C@H](C)[C@H](CN(C)C(=O)Nc1cccc3ccccc13)O2 | 16.7 | -1.5 | 0.3 | . | .
O=C(NC1CCCC1)C(C1CC1)n1c(C2CCCC2)nc2ccccc21 (stereo not drawn) | 50.6* | 0.3 | . | . | -0.4
CCOC(=O)C1(Cc2ccccc2)CCCN(Cc2ccccn2)C1 (stereo not drawn) | 0.7 | -5.9 | 0.1 | -0.3 | 30.7*
COc1ccc(-c2noc3c2-c2nc(-c4ccccc4)sc2CC3)cc1 | -2.8 | -0.4 | 0.2 | -5.7 | -5.6
CCNC(=O)Nc1ccc2c(c1)C(=O)N(C)[C@@H]1CC[C@H](CC(=O)NCc3ccccc3F)O[C@H]1CO2 | 70.6* | -1.7 | 0.2 | . | 0.4
O=C(O)C/C(=C\c1cc(Cl)c2c(c1)OCO2)c1nc2ccccc2s1 | 2.4 | 60.0* | 0.1 | -4.7 | 2.7
CO[C@@H]1CN(C)C(=O)c2ccc(NC(=O)CC(F)(F)F)cc2OC[C@@H](C)N(C(=O)C2CCOCC2)C[C@@H]1C | 24.1* | -0.6 | 0.2 | . | .
COc1ccc(COc2ccccc2C(=O)NCc2ccccc2)cc1F | . | . | 23.3* | -4.8 | 4.9
CCc1cc2c(cc3c(=O)n(CC(=O)NCCCN4CC(C)CC(C)C4)ncn32)s1 (stereo not drawn) | 64.0* | -4.9 | 0.1 | -3.4 | 4.0
SMILES | DENV2 CPE | CASP6 VEID inh | Xi reactivation | CaV13 FRET inh | FN deposit inh
CN(c1ccccc1)c1ncnc2c1ncn2C | 88.7* | -3.5 | 0.0 | -12.7 | -4.9
Cc1noc(C)c1S(=O)(=O)Nc1ccc2c(c1)C(=O)N([C@H](C)CO)C[C@H](C)[C@H](CN(C)Cc1ccccc1)O2 | 21.2* | 1.0 | -0.2 | . | .
C[C@@H]1CCCCO[C@@H](CN(C)C(=O)CCCN(C)C)[C@@H](C)CN([C@@H](C)CO)C(=O)c2cc(NC(=O)CCCN(C)C)ccc2O1 | -1.5 | 3.8 | 0.1 | . | -9.6
O=C(NCC(c1ccco1)N1CCc2ccccc21)c1ccc([N+](=O)[O-])cc1 (stereo not drawn) | -0.8 | 71.9* | 0.1 | -5.9 | 6.3
CC(C)(C)OC(=O)NC(CC(=O)OCc1ccccc1)C(=O)O (stereo not drawn) | 47.1* | -0.7 | 0.0 | -4.9 | -2.9
O=C(c1ccccc1F)N1CC2(C1)[C@@H](c1ccccc1)[C@H](CO)N2CC1CC1 | 29.6* | -3.7 | 0.0 | . | 6.8
Cc1noc(C)c1NC(=O)Nc1ccc2c(c1)C(=O)N([C@@H](C)CO)C[C@@H](C)[C@@H](CN(C)C(=O)Nc1ccccc1)OCCCC[C@@H](C)O2 | 21.8* | 3.5 | 0.2 | . | 8.2
Clc1ccc(C2=NCCn3nc4ccccc4c32)cc1 | ? | -0.1 | 0.0 | -11.5 | 4.5
Cc1ccc(S(=O)(=O)c2cc(Nc3ccccc3)ccc2O)cc1 | ? | 15.4 | -0.2 | -3.8 | 1.5
OC[C@H]1[C@@H](c2ccccc2)C2(CN(Cc3nccs3)C2)N1CCC(F)(F)F | -1.9 | -1.5 | 0.1 | . | .
CCCC(=O)Nc1ccc2c(c1)C(=O)N(C)C[C@@H](OC)[C@H](C)CN(C(=O)CN1CCOCC1)[C@H](C)CO2 | 2.1 | -0.8 | -0.5 | . | 10.0
COc1ccc2c3c([nH]c2c1)[C@H](CO)N(Cc1ccccc1Cl)CC31CN(C(C)=O)C1 | 0.3 | . | 0.2 | . | .
CC(C)C#Cc1cnc2c(c1)C(=O)N([C@@H](C)CO)C[C@@H](C)[C@H](CN(C)C(=O)Nc1cc(F)ccc1F)O2 | -0.1 | -3.1 | -1.9 | . | .
CC(C)C[C@@H](CNCC(=O)[C@H](CC(C)C)NC(=O)c1[nH]cnc1C(=O)N[C@@H](C)CN)NC(=O)c1nc[nH]c1C(=O)N[C@@H](CC(=O)O)C(=O)O | 86.9* | 6.0 | 0.2 | -8.0 | 7.5
Cc1ccc(S(=O)(=O)N(C)C[C@H]2Oc3ncc(C#CC4(O)CCCC4)cc3C(=O)N([C@@H](C)CO)C[C@H]2C)cc1 | 5.1 | -1.2 | -0.3 | . | 2.3
C[C@@H]1CN([C@H](C)CO)C(=O)c2cc(C#Cc3ccc(F)cc3)cnc2O[C@@H]1CN(C)C(=O)c1ccccc1F | 45.0* | -4.9 | -0.1 | . | .
CN(C)c1ncnc2c1ncn2-c1ccccc1 | -2.6 | -1.0 | 0.1 | -5.9 | 1.4
Nc1ccc(C(=O)O)c(O)c1 | 1.3 | -1.3 | 0.2 | -4.9 | -3.6
